According to ChEMBL document CHEMBL2040841, “Design, synthesis and evaluation of triazole functionalized ring-fused 2-pyridones as antibacterial agents” (Eur J Med Chem, 2012):
pEC50: −log10 of the molar value. Activity calls are given as the source filed them. The rule behind the calls is not given here.

Tests used:
Escherichia coli [1] = assay: Inhibition of type 1 pili formation in uropathogenic Escherichia coli isolate UTI89 assessed as inhibition of biofilm formation after 24 hrs by crystal violet staining method; type: functional, organism-based; settings: isolate UTI89, 24 h
In short: (§1)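 UTI89 grown overnight in LB at 37 °C, then diluted 1:1000 in LB under type-1 pili inducing conditions. Compounds were added at a constant DMSO level, and the plates were incubated 24 h in humid boxes at 26 °C. Wells were washed with water, air dried and stained with 1% crystal violet, and absorbance was read at 600 nm. Growth was monitored in separate plates. Triplicates were compared with DMSO-treated controls.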

Escherichia coli [2] = assay: Antibacterial activity against uropathogenic Escherichia coli isolate UTI89 assessed as inhibition of biofilm formation at 200 uM after 24 hrs by crystal violet staining method; type: functional, organism-based; in short: as §1

Structure (SMILES) | pEC50 (Escherichia coli [1]) | inhibition (Escherichia coli [2])
O=C(O)[C@@H]1CSc2c(-c3cn(CC4CC4)nn3)c(Cc3cccc4ccccc34)cc(=O)n21 | < 3.70 | inactive
Nc1ccc(Cn2cc(-c3c(Cc4cccc5ccccc45)cc(=O)n4c3SC[C@H]4C(=O)O)nn2)cc1 | < 3.70 | inactive
O=C(O)[C@@H]1CSc2c(-c3cn([C@H](CO)Cc4ccccc4)nn3)c(Cc3cccc4ccccc34)cc(=O)n21 | < 3.70 | inactive
O=C(O)c1c(-c2c[nH]nn2)sc2c(-c3cccc(C(F)(F)F)c3)c(Cc3cccc4ccccc34)cc(=O)n12 | < 3.70 | inactive
O=C(O)c1c(-c2c[nH]nn2)sc2c(C3CC3)c(Cc3cccc4ccccc34)cc(=O)n12 | 4.12 | –
O=C(O)[C@@H]1CSc2c(-c3cn([C@@H]4OC[C@@H](O)[C@H](O)[C@H]4O)nn3)c(Cc3cccc4ccccc34)c(Br)c(=O)n21 | < 3.70 | inactive
Cn1cc(-c2sc3c(-c4cccc(C(F)(F)F)c4)c(Cc4cccc5ccccc45)cc(=O)n3c2C(=O)O)nn1 | 5.05 | –
O=C(O)[C@@H]1CSc2c(-c3cn(Cc4ccccc4)nn3)c(Cc3cccc4ccccc34)cc(=O)n21 | 4.00 | –
O=C(O)[C@@H]1CSc2c(-c3cn([C@H](CO)Cc4ccccc4)nn3)c(Cc3cccc4ccccc34)c(Br)c(=O)n21 | 3.82 | –
Cn1cc(-c2c(Cc3cccc4ccccc34)cc(=O)n3c2SC[C@H]3C(=O)O)nn1 | < 3.70 | inactive
Cc1ccc(Cn2cc(-c3c(Cc4cccc5ccccc45)cc(=O)n4c3SC[C@H]4C(=O)O)nn2)cc1 | 4.12 | –
O=C(O)[C@@H]1CSc2c(-c3cn([C@@H]4OC[C@@H](O)[C@H](O)[C@H]4O)nn3)c(Cc3cccc4ccccc34)cc(=O)n21 | < 3.70 | inactive
O=C(O)c1c(-c2cn(Cc3ccccc3)nn2)sc2c(-c3cccc(C(F)(F)F)c3)c(Cc3cccc4ccccc34)cc(=O)n12 | 4.30 | –
O=C(O)[C@@H]1CSc2c(-c3c[nH]nn3)c(Cc3cccc4ccccc34)cc(=O)n21 | < 3.70 | inactive
Cn1cc(-c2sc3c(C4CC4)c(Cc4cccc5ccccc45)cc(=O)n3c2C(=O)O)nn1 | 3.82 | inactive
O=C(O)c1c(-c2cn(Cc3ccccc3)nn2)sc2c(C3CC3)c(Cc3cccc4ccccc34)cc(=O)n12 | < 3.70 | inactive

More lines, main results first:

pEC50 (Escherichia coli [1]) | Structure (SMILES) | inhibition (Escherichia coli [2])
3.70 | Cc1ccc(Cn2cc(-c3c(Cc4cccc5ccccc45)c(Br)c(=O)n4c3SC[C@H]4C(=O)O)nn2)cc1 | inactive
< 3.70 | CCn1cc(-c2c(Cc3cccc4ccccc34)cc(=O)n3c2SC[C@H]3C(=O)O)nn1 | inactive
4.00 | O=C(O)[C@@H]1CSc2c(-c3cn(Cc4ccccc4)nn3)c(Cc3cccc4ccccc34)c(Br)c(=O)n21 | –
4.46 | O=C(O)[C@@H]1CSc2c(-c3cn(Cc4ccc([N+](=O)[O-])cc4)nn3)c(Cc3cccc4ccccc34)c(Br)c(=O)n21 | –
< 3.70 | O=C(O)[C@@H]1CSc2c(-c3c[nH]nn3)c(Cc3cccc4ccccc34)c(Br)c(=O)n21 | inactive
< 3.70 | O=C(O)[C@@H]1CSc2c(-c3cn(CC4CC4)nn3)c(Cc3cccc4ccccc34)c(Br)c(=O)n21 | inactive
< 3.70 | Cn1cc(-c2c(Cc3cccc4ccccc34)c(Br)c(=O)n3c2SC[C@H]3C(=O)O)nn1 | inactive
< 3.70 | CCn1cc(-c2c(Cc3cccc4ccccc34)c(Br)c(=O)n3c2SC[C@H]3C(=O)O)nn1 | inactive
